Records with an inconclusive call do not appear.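 How the source made its calls, unless noted: active means growth inhibition above 25% in both replicates, a cutoff set 3 SD above the mean; inconclusive means above 25% in only one replicate; inactive means the rest.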
Tests used:
[1] = S. cerevisiae growth inhibition in permissive medium (OD615), pilot counter-assay for S. cerevisiae lifespan shortening project, permissive growth control (AID 705); conditions: OD615, 24 h, at 10 µM, hits give high values
Method in brief: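 System: Engineered DeaD yeast | Buffer or medium: SC raffinose/galactose permissive medium | Incubation: Cells pre-grown 4 h, then 24 h compound exposure, 30 °C humidified | Measured by: Absorbance (optical density) at 615 nm | Read-out: Reduction in yeast growth (OD615)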

[2] = S. cerevisiae growth inhibition in restrictive medium, OD615, pilot screen, restrictive growth control, yeast lifespan reduction project (AID 706;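 active means growth inhibition above a set limit, 3 SD over mean compound inhibition, in both replicates, cut at about 43% in these data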;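 further: modified DeaD lifespan yeast strain shifted to restrictive glucose medium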); conditions: OD615, 48 h, at 10 µM, hits give high values
Method in brief: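 Material: modified S. cerevisiae; Medium: glucose-based CSMM-D restrictive medium; Compound dosing: one concentration, 10 µM final, 0.25% DMSO; Incubation: 48 h compound exposure at 30 °C; Measured by: OD615.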

[3] = doxorubicin toxicity protection in MRP-1 cells – H69AR cells, CellTiter-Glo, duplicate, MRP-1 activator project, pilot screen (AID 807;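 active means viability increase at or above a cutoff of the median across tested compounds plus 3 SD, cut at about 8.5% in these data, passing the limit was not always enough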;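 further: compound pretreatment 18-22 h then 72 h combined with doxorubicin; 0% = doxorubicin alone and 100% = vehicle without doxorubicin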); conditions: H69AR viability with doxorubicin, CellTiter-Glo luminescence; at 10 µM; hits give high values
[4] = viability of PTEN-null HCT116 cells – cell-based, HCT116 clonal line, CellTiter-Glo, pilot screen (AID 824;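 active means viability at or below 27.92% in each of two runs, the all-compound median minus 4 SD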;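 further: 0% = 20 µM Hyamine control and 100% = vehicle cell control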); conditions: HCT116 PTEN-deleted viability, 60 h, at 10 µM, hits give low values
[5] = RAM pathway blockade in budding yeast – dse1pr::URA3 reporter, 5-FOA selection, pilot screen (AID 869;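 active means inhibition over a set limit, the all-compound mean plus 3 SD, in both replicate runs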;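 further: 0% = DMSO wells with no growth and 100% = 10 µM 1-NA-PP1 with full growth; RAM network block rescues cells from 5-FOA so hits raise OD615 growth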); conditions: S. cerevisiae dse1pr::URA3 5-FOA growth, OD615, 2 d; at 10 µM; hits give high values; strain carries analog-sensitive mutant Cbk1 kinase
[6] = RAM signaling pathway blockade in yeast – S. cerevisiae, Pdr1DBD-CYC8 efflux-inhibited sensitized strain, primary screen (AID 1298;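 active means RAM network inhibition above 8.4% in each of two replicates, 3 SD over the compound average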;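 further: 0% = DMSO untreated cells without growth and 100% = 10 µM 1-NA-PP1 full growth; higher means more yeast growth rescued from 5-FOA killing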); conditions: S. cerevisiae cbk1-as DSE1-URA3 strain, 5-FOA growth OD615, 2 d; at 50 µM; hits give high values

CCCCNC(=O)NS(=O)(=O)c1ccc(NS(=O)(=O)c2ccccc2)cc1
inactive: growth inhibition [1] -10.8% | growth inhibition [2] -7.74% | viability increase [3] -0.52% | viability [4] 98.4% | inhibition [5] 2.14% | RAM network inhibition [6] 4.35%

O=C(CNC(=O)c1ccco1)OCc1ccc(Cl)cc1
inactive: growth inhibition [1] -3.76% | growth inhibition [2] 2.92% | viability increase [3] -2.32% | viability [4] 102% | inhibition [5] 0.375% | RAM network inhibition [6] 0.25%

Cc1ccc(CNC(=O)c2oc3ccc(S(=O)(=O)N4CCC5(CC4)OCCO5)cc3c2C)cc1
inactive: growth inhibition [1] -11% | growth inhibition [2] -10% | viability increase [3] -0.6% | viability [4] 52.6% | inhibition [5] 1.35% | RAM network inhibition [6] 2.87%

CC1=C(C(=O)N2CCOCC2)C(c2cc(C)cs2)NC(=O)N1 (stereo not given)
inactive: growth inhibition [1] -9.44% | growth inhibition [2] 2.88% | viability increase [3] -0.83% | viability [4] 101% | inhibition [5] 2.48% | RAM network inhibition [6] 3.08%

Cc1nc2ccccc2c(=O)n1CCCO
inactive: growth inhibition [1] -2.92% | growth inhibition [2] 0.055% | viability increase [3] -2.52% | viability [4] 96% | inhibition [5] 2.77% | RAM network inhibition [6] 3.03%

Cc1cc(NC(=O)COC(=O)C2CCN(S(=O)(=O)c3ccc(Cl)cc3)CC2)no1
inactive: growth inhibition [1] 4.11% | growth inhibition [2] -2.37% | viability increase [3] -2.01% | viability [4] 98.9% | inhibition [5] 1.19% | RAM network inhibition [6] 1.38%

Cc1c(-c2ccco2)[n+](=O)c2c(n1[O-])CCCCC2
inactive: growth inhibition [1] -4.97% | growth inhibition [2] -4.29% | viability increase [3] -1.32% | viability [4] 105% | inhibition [5] 1.32% | RAM network inhibition [6] 8.4%

CC1Cc2ccccc2N1Cc1nc2scc(-c3cccs3)c2c(=O)[nH]1 (stereo not given)
inactive: growth inhibition [1] 1.81% | growth inhibition [2] 0.44% | viability increase [3] -3.6% | viability [4] 95.3% | inhibition [5] 1.77% | RAM network inhibition [6] 5.16%

COCCOC(=O)c1c(C)oc2ccc(OC(=O)c3cccs3)cc12
inactive: growth inhibition [1] -11.1% | growth inhibition [2] -17% | viability increase [3] 1.16% | viability [4] 104% | inhibition [5] 2.33% | RAM network inhibition [6] 6.79%

O=C(CN1CCN(c2ccccn2)CC1)N(c1ccccc1)c1ccc2ccccc2c1
inactive: growth inhibition [1] -6.17% | growth inhibition [2] -0.835% | viability increase [3] -1.57% | viability [4] 69.9% | inhibition [5] 2.88% | RAM network inhibition [6] 5.32%

CCCOC(=O)c1ccc(OCC(O)Cn2c(C)nc3ccccc32)cc1 (stereo not given)
inactive: growth inhibition [1] -11.1% | growth inhibition [2] -3.87% | viability increase [3] -1.73% | viability [4] 57.2% | inhibition [5] 0.99% | RAM network inhibition [6] 6.95%

Cn1c(=O)oc2cc(S(=O)(=O)N3CCCC(C(=O)NCc4ccc5c(c4)OCO5)C3)ccc21 (stereo not given)
inactive: growth inhibition [1] -7.5% | growth inhibition [2] 6.97% | viability increase [3] -7.5% | viability [4] 36.4% | inhibition [5] 3.25% | RAM network inhibition [6] 8.39%

O=C(Cc1c(C(=O)O)[nH]c2ccccc12)Nc1ccc2c(c1)OCO2
inactive: growth inhibition [1] -7.96% | growth inhibition [2] -0.57% | viability increase [3] -2.23% | viability [4] 99.7% | inhibition [5] 0.445% | RAM network inhibition [6] 2.01%

CC1=CCC(C(=O)O)C(C(=O)O)C1 (stereo not given)
inactive: growth inhibition [1] -2.08% | growth inhibition [2] -10.3% | viability increase [3] -2.04% | viability [4] 95.7% | inhibition [5] 1.69% | RAM network inhibition [6] 1.34%

CCOC(=O)C(C(=O)Nc1cccc(C)n1)C1CCCCC1 (stereo not given)
inactive: growth inhibition [1] -6.76% | growth inhibition [2] -0.005% | viability increase [3] 1.76% | viability [4] 88.1% | inhibition [5] 3.22% | RAM network inhibition [6] 2.72%

COc1ccc(N2C(=O)CCC(C(=O)N3CCCCCC3)C2c2ccc(OC)c(OC)c2)cc1 (stereo not given)
inactive: growth inhibition [1] -2.31% | growth inhibition [2] 12.9% | viability increase [3] -1.38% | viability [4] 99% | inhibition [5] 0.735% | RAM network inhibition [6] 4.47%

COC(=O)C(CC(C)C)Oc1ccc2c(C)cc(=O)oc2c1 (stereo not given)
inactive: growth inhibition [1] -10.5% | growth inhibition [2] 5.8% | viability increase [3] -2.47% | viability [4] 92.6% | inhibition [5] 1.14% | RAM network inhibition [6] 1.38%

C=C(C)Cn1c(CCCNC(=O)CC)nc2ccccc21
inactive: growth inhibition [1] -5.08% | growth inhibition [2] 14.8% | viability increase [3] -1.27% | viability [4] 96% | inhibition [5] 1.54% | RAM network inhibition [6] -0.92%

COc1ccc(CCNC(=O)CN(c2ccc(OC)c(OC)c2)S(C)(=O)=O)cc1OC
inactive: growth inhibition [1] -1.96% | growth inhibition [2] -7.65% | viability increase [3] 0.32% | viability [4] 106% | inhibition [5] 0.98% | RAM network inhibition [6] 1.49%

Cc1ccc(N2CC(C(=O)OCC(=O)C(C)(C)C)CC2=O)cc1 (stereo not given)
inactive: growth inhibition [1] 7.84% | growth inhibition [2] 8.49% | viability increase [3] -1.06% | viability [4] 101% | inhibition [5] 0.56% | RAM network inhibition [6] 3.64%
